# Compound activity: PubChem BioAssay, several laboratories
# EP2 mod: modulates human prostaglandin E2 receptor EP2 signaling; P43116; EP2-expressing cells, cAMP HTRF FRET, PGE2 co-stimulation; induction, % at 25 µM; hit rate 0.83% among 260,000; AID 940;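 active means compounds whose cAMP rise, as percent of the full-agonist control response, exceeds 60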;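 further: rat C6 glioma line stably carrying human EP2 under a CMV promoter; the protocol text gives 20 µM as final concentration; 100% = response of wells given 1 µM PGE2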
# NPY Y1 blocker: blocks the human neuropeptide Y Y1 receptor; HEK293-CNG Y1 cells, membrane potential fluorescence; NPY at EC95, then isoproterenol; inhibition, % at 3.6 µM; hit rate 1% among 200,000; AID 1040;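 active means inhibition above the campaign mean inhibition of all tested compounds plus 3 SD, cut at about 20% in these data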;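 further: 0% = DMSO wells given NPY plus isoproterenol and 100% = isoproterenol alone without NPY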
#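 material = HEK293 cells with Y1 receptor plus CNG channel | also added = NPY 25 nM then isoproterenol 1 µM plus Ro 20-1724 25 µM | schedule = dye 3 h, compound 60 min room temperature, stimulation 45 min | measured by = membrane potential fluorescence | benchmarks = high control isoproterenol alone, low control NPY with isoproterenol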
# PGE2 EP2 inh: inhibitors of human EP2 prostaglandin E2 receptor | P43116 | C6 glioma cells expressing human EP2, cAMP TR-FRET; cells stimulated with saturating PGE2 | inhibition, % at 25 µM | hit rate 0.52% among 260,000 | AID 1422;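 active means percent inhibition above 40 after rounding to a whole number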;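 further: rat C6 glioma host cells with rolipram phosphodiesterase inhibitor present; the protocol text gives 20 µM as final concentration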
# NPY-Y2 PAM-ag: potentiators or agonists of human neuropeptide Y receptor Y2; P49146; cells expressing NPY-Y2, potentiator/agonist read-out; activation, % at 3.6 µM; hit rate 0.45% among 220,000; in the data active means activation above about 27%;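 further: cells stimulated with NPY near EC25 plus isoproterenol at EC100; 0% = vehicle plus submaximal agonist and 100% = vehicle plus saturating agonist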
# Target sequence (P49146 whole entry, looked up): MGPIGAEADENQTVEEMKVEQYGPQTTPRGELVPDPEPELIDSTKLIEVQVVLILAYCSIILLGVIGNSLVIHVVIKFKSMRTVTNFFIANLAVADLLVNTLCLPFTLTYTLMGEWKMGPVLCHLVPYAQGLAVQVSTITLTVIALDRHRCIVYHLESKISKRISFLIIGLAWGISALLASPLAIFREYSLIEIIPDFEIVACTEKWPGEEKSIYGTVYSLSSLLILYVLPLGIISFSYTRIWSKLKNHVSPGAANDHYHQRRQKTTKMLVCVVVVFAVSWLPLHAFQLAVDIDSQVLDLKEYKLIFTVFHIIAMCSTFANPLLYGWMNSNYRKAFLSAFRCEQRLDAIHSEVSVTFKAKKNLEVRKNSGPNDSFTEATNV
# NPY1 pot ag: potentiators or agonists of human neuropeptide Y receptor Y1; activation, % at 3.6 µM; hit rate 0.37% among 220,000; NPY-Y1 expressing cells, potentiator/agonist activation; in the data active means activation above about 33%, passing the limit was not always enough;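 further: cells stimulated with NPY at EC10 then isoproterenol at EC100; 0% = low agonist plus stimulus and 100% = saturating agonist plus stimulus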
# NPY-Y2 antag: blocks the human neuropeptide Y Y2 receptor. NPY-Y2 expressing cells, antagonist mode. hit rate 0.99% among 140,000. inhibition, % at 2.7 µM. P49146;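 further: 0% = vehicle with agonist challenge and 100% = reference antagonist with challenge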
# NPY-Y1 ant conf: human NPY-Y1 antagonism, confirmation; shares compounds with NPY Y1 blocker; HEK293-CNG NPY-Y1, membrane potential fluorescence, cAMP; NPY challenge against isoproterenol-raised cAMP; inhibition, % at 3.6 µM; hit rate 21% among 1,200; AID 1254; in the data active means inhibition above about 20%;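 further: 0% = vehicle with agonist plus stimulus and 100% = stimulus alone without agonist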
# NPY-Y2 antag ct: antagonizes human NPY-Y2, counter-screen to NPY-Y1 antagonists; shares compounds with NPY Y1 blocker; HEK293 NPY-Y2 CNG membrane potential fluorescence, antagonism; cells given NPY, then isoproterenol; inhibition, % at 3.6 µM; hit rate 28% among 1,200; AID 1255;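 further: 0% = DMSO with agonist challenge and 100% = reference antagonist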
# The depositor's hits bear a star; nt = not tested or not shown. Sampled rows, rich in hits. Any-hit rate of the full collection: about 2.8%. Unless noted, no stated cut-off is given here; in the data, active means inhibition above about 17%; inactive means the rest.
SMILES,EP2 mod,NPY Y1 blocker,PGE2 EP2 inh,NPY-Y2 PAM-ag,NPY1 pot ag,NPY-Y2 antag,NPY-Y1 ant conf,NPY-Y2 antag ct
COc1ccc(Oc2c(-c3ccc(O)cc3O)n[nH]c2C)cc1,-1,83*,2,-6,-20,6,35*,4
CC(Cl)C(=O)NC(=O)NC12CC3CC(CC(C3)C1)C2 (configuration not stated),10,-4,17,19,12,0,nt,nt
Cc1nc2ccccn2c(=O)c1CCN1CCC(C(=O)c2ccc(F)cc2)CC1,-14,4,10,-3,-35,2,nt,nt
CCOC(=O)c1c(CSc2ccccc2)n(C)c2ccc(O)c(CN3CCOCC3)c12,8,38*,12,-36,-57,nt,30*,9
O=C(COc1ccc(Cl)cc1)Nc1nnc(C2=COCCO2)o1,13,22*,23,-32,-19,nt,10,7
Cn1c2ccccc2c2cnn(CC(=O)O)c(=O)c21,35,26*,-2,-40,-48,12,7,7
Cn1c2c(c(=O)n(C)c1=O)C(C(F)(F)F)(C(F)(F)F)N=C(c1ccccc1Cl)N2,1,-2,5,11,-5,-1,nt,nt
Cc1cc2cc(C)c(NCCNC(=O)c3cccc(F)c3)nc2cc1C,-1,40*,7,-56,-70,nt,28*,12
Cc1cc(-c2n[nH]c(=S)o2)c(C)n1-c1ccccc1,34,-2,4,-6,12,2,nt,nt
Cc1ccc(C(=O)c2c(NC(=O)c3ccccc3C)sc(C)c2C)cc1,48,23*,9,-31,-66,3,17,36*
Cc1cnc(NC(=O)c2cc3c(C)nn(-c4ccccc4)c3s2)s1,4,6,3,-2,-1,-1,nt,nt
COc1ccc(CCN(Cc2ccccn2)C(=S)Nc2ccccc2Cl)cc1OC,-4,28*,3,-3,-8,nt,18,8
O=C1CN=C(Nc2ccccc2F)N1C1CCCC1,-16,nt,5,nt,nt,nt,nt,nt
Cc1ccc(CN(Cc2cc3cc4c(cc3[nH]c2=O)OCO4)Cc2nnnn2Cc2ccco2)cc1,9,nt,8,nt,nt,nt,nt,nt
Cc1ccc(Cn2c(=N)c(C(=O)NCc3ccco3)cc3c(=O)n4ccccc4nc32)cc1,13,36*,6,-3,15,10,9,9
CCc1cccc(CC)c1NC(=O)C(NS(=O)(=O)c1cccs1)c1ccccc1 (configuration not stated),29,23*,6,7,-41,13,23*,10
Cc1ccc(C(C)C)c(OCc2nn(CC(=O)c3ccc(OC(F)F)cc3)c3[n+]2CCCCC3)c1,15,31*,7,-11,-21,nt,20,16
COc1ccc2c(c1)cc(C)c1nn(CC(=O)NCc3ccco3)c(=O)n12,-14,nt,nt,nt,nt,nt,nt,nt
CCOC(=O)c1c(NC(=O)CSc2nnnn2-c2ccccc2)sc2c1CCC(C)C2 (configuration not stated),39,2,9,-4,9,4,nt,nt
Clc1ccc(SCCOCCN2CCc3ccccc3C2)cc1,-18,23*,9,-5,-23,nt,15,12
COC(=O)C1=C(Nc2ccc(C)cc2)C=C(C)C(C(=O)OC)C1c1cccc(OC)c1 (configuration not stated),14,24*,0,-25,-72,10,11,11
CS(=O)(=O)n1c(=O)sc2ccccc21,11,nt,1,nt,nt,nt,nt,nt
O=C(CSc1nnc(CCCO)n1-c1ccccc1)Nc1nccs1,27,-4,10,6,10,0,nt,nt
Cc1[nH]c2ccccc2c1-c1nc(-c2ccc(Cl)cc2)nnc1-c1ccccc1,4,3,5,-17,6,nt,nt,nt
O=C(CN1CCC(c2ccc(F)cc2)CC1)NC1CC1,-21,nt,8,nt,nt,nt,nt,nt
SMILES,EP2 mod,NPY Y1 blocker,PGE2 EP2 inh,NPY-Y2 PAM-ag,NPY1 pot ag,NPY-Y2 antag,NPY-Y1 ant conf,NPY-Y2 antag ct
O=C(CCCN1C(=O)c2cccc3cccc(c23)C1=O)N1CCc2ccccc2C1,-34,23*,-8,-17,-18,4,8,11
CCN(CC)S(=O)(=O)c1cccc(-c2nnc(SCCOc3ccccc3)o2)c1,27,24*,12,-20,-60,15,13,10
CCCN1C(=O)C(NC(C)=O)c2cc(C)ccc21 (configuration not stated),8,nt,12,nt,nt,nt,nt,nt
Cc1cc(C)c2[nH]c(=O)c(CN(Cc3ccccc3)C(c3nnnn3Cc3ccco3)C(C)C)cc2c1 (configuration not stated),-67,nt,20,nt,nt,nt,nt,nt
Cc1cccc(OCCNC(=O)c2cccc(Oc3ccc(C(F)(F)F)cc3[N+](=O)[O-])c2)c1,35,8,0,5,-9,5,nt,nt
O=C1N(Cc2cccc(Cl)c2)C[C@@H]2C[C@@H](c3cccn3-c3nccs3)N3CCC[C@@]123,29,26*,2,-25,-27,nt,4,6
COc1cccc(-n2c(=O)[nH]c3c(C(N)=O)nc(-c4ccsc4)nc32)c1,-28,nt,11,nt,nt,nt,nt,nt
CC1CCCCN1c1ccc(NC(=O)c2ncoc2-c2ccccc2F)cc1C(N)=O (configuration not stated),-18,nt,6,nt,nt,nt,nt,nt
CC1CC(C)CN(S(=O)(=O)c2ccc(C(=O)N(c3ccccn3)C3CCCCC3)cc2)C1 (configuration not stated),12,31*,6,-5,-15,nt,9,7
N#Cc1c(N)nc2c(c1-c1ccc(F)cc1)c(=O)nc1sccn12,-9,47*,7,2,2,nt,-1,4
O=C(Cn1c(C(=O)N2CCN(C3CCCCC3)CC2)cc2sccc21)c1ccccc1,-12,22*,9,-36,-35,15,10,8
C/C=C(/C)C(=O)O[C@@H]1c2c(ccc3ccc(=O)oc23)OC(C)(C)[C@@H]1OC(=O)/C(C)=C\C,46,31*,7,-4,-25,16,17,8
O=C(c1nc2ccccc2s1)C1CCN(C(=O)c2cc(-c3ccccc3)no2)CC1,-4,nt,nt,nt,nt,nt,nt,nt
CCc1cccc(CC)c1NC(=O)NC1CCCCC1,-3,5,7,-2,13,4,nt,nt
Cc1cc2c(s1)c1cnn(CC(=O)N(C3CCCCC3)C3CCCCC3)c(=O)c1n2C,-19,nt,nt,nt,nt,nt,nt,nt
